Hits are enriched below; roughly 3.8% of the tested compounds scored in any of these assays.
MrgX1 antagonist: human MrgX1 receptor antagonism, primary screen. actives 1.3% (n = 310,000). MRGX1-HEK293 calcium flux, Fluo-4, BAM8-22 antagonism; active compounds read low. Q96LB2. B-score at 10 µM;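 active = calcium-response B-score plate-corrected more than 3 library SD below zero, starting fluorescence within 5 deviations, no agonist response on first addition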;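 also: peak minus trough fluorescence over baseline after final BAM8-22 challenge near maximal dose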
Target sequence (Q96LB2 whole entry, looked up): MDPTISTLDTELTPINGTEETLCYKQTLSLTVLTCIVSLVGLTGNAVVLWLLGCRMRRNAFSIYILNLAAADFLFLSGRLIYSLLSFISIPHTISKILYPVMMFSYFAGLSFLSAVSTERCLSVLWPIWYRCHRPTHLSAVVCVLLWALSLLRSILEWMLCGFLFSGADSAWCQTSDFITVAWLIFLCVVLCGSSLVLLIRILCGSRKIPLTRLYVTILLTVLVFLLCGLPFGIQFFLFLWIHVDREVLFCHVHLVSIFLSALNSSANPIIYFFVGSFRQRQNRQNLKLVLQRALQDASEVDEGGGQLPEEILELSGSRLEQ
Lipid droplet: hepatic lipid droplet formation modulation; AML12 mouse hepatocytes, oleate lipid droplets, BODIPY imaging; inhibition, % at 6.5 µM; actives 0.4% (n = 240,000); AID 1656;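 active = lipid droplet intensity inhibited by at least 50%, with more than 500 cells counted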
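Material: mouse AML12 hepatocyte cell line, fixed after treatment; Timing: compound with oleate, overnight; Technique: high-content imaging of BODIPY-stained droplets and DAPI nuclei; Probe or stimulus: oleate, 100 µM final; Dosing: compound at 6.5 µM only.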
MrgX1 ag: human MrgX1 receptor agonism, primary screen | Q96LB2 | MrgX1-HEK293 cells, Fluo-4 calcium fluorescence, agonist mode; active compounds read high | B-score at 10 µM | actives 0.44% (n = 310,000) | AID 588627;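 active = calcium response B-score plate-corrected fluorescence ratio at least 3 library SD, with starting fluorescence B-score inside 5 SD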
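Test system: HEK293 cells stably expressing human MrgX1 receptor; amount: 15,000 cells per well; doses: compound delivered in addition one of three; times: overnight plating before 1 h dye loading; detection: Fluo-4 NW calcium-flux fluorescence, kinetic read; read-out basis: B-scored fluorescence response ratio; controls: positive and negative controls per plate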
MrgX1 PAM: human MrgX1 positive allosteric modulation, primary screen. B-score at 10 µM. MrgX1-HEK293, Fluo-4 calcium flux, FDSS; active compounds read high. Q96LB2. actives 0.63% (n = 310,000);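 active = plate-corrected calcium response at least 3 library SD above typical, normal starting fluorescence, not activating the receptor alone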;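 also: compound read alongside a low EC10 to EC30 dose of BAM8-22 agonist; peak minus trough fluorescence over baseline measured at the second addition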
RGS4 pot: RGS4 potentiation or activation; actives 0.92% (n = 310,000); HEK293 M3R/inducible RGS4, carbachol calcium flux Fluo4; active compounds read low; AID 463111; B-score at 10 µM;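 active = B-score of the integrated calcium signal more than 4 SD below the library mean, with starting fluorescence not abnormally high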;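 also: negative B-score means reduced calcium response which marks RGS4 activation or potentiation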
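Assay system: HEK293 FlpIn-TREx cells, stable M3R, doxycycline-inducible RGS4 / Probe or stimulus: carbachol, ECmax concentration / Times: overnight RGS4 induction, 30 min dye load 37 °C, 20 min compound RT / Signal: kinetic calcium fluorescence imaging with Fluo4-AM dye, 2 µM / Measure: Agonist-evoked peak-minus-minimum fluorescence over baseline, integrated ratio, B score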
RGS4 inh: human RGS4 inhibition. P49798. HEK293 M3R/RGS4 inducible, Fluo-4 calcium flux; active compounds read high; triggered by carbachol at its EC20. B-score at 10 µM. actives 0.45% (n = 310,000). AID 463165;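 active = B-score, a plate-corrected calcium signal, over three deviations above library mean, with baseline fluorescence within five deviations of library mean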;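 also: RGS4 expression induced by doxycycline in cells with stable M3 receptor; B-score is computed from the integrated fluorescence ratio over baseline after carbachol; higher B-score means a larger calcium signal and so more RGS4 inhibition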
Target sequence (P49798 whole entry, looked up): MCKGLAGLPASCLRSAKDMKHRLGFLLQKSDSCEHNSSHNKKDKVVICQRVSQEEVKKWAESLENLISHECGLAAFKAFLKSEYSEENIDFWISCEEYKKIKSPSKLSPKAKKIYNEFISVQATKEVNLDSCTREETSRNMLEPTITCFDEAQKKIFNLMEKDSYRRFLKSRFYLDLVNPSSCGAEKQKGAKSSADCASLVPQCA
MrgX1 ant reconf: confirmation of human MrgX1 receptor antagonists; shares compounds with MrgX1 antagonist; MrgX1-HEK293, BAM8-22 calcium flux, Fluo-4; active compounds read low; remaining BAM8-22 calcium response % of control (active compounds read low), % at 10 µM; actives 19% (n = 2,300); AID 602420;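 active = remaining agonist calcium response no higher than 100% minus 3 SD of agonist-only control wells, with starting fluorescence near control levels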;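 also: agonist BAM8-22 given at a near maximal EC90 to ECmax level; peak minus minimum fluorescence divided by baseline after agonist addition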
HEK293 Ca flux: activity in parental HEK293 cells lacking MrgX1; Fluo-4 calcium fluorescence, FDSS; fluorescence ratio F(max-min)/F0 at 10 µM; actives 2% (n = 4,000); shares compounds with MrgX1 antagonist;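 active = duplicate-averaged calcium fluorescence ratio at least three times the standard deviation of buffer wells, a nonspecific response in parental cells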
HEK293 Ca counter: MrgX1 allosteric activator counter-screen hit in parental HEK293 cells | AID 624114 | actives 0.4% (n = 4,000) | shares compounds with MrgX1 antagonist | fluorescence ratio F(max-min)/F0 at 10 µM | parental HEK293 calcium flux, Fluo-4 fluorescence ratio; active compounds read high;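 active = calcium fluorescence ratio, averaged over duplicates, at least 3 SD of the buffer-well ratio, meaning a nonspecific response in receptor-free cells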;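 also: untransfected parental HEK293 lacking MrgX1 used as counterscreen for MrgX1 allosteric activators; fluorescence change taken during the second addition on a kinetic imager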
HEK293 Ca cntr2: counter-screen for MrgX1 activators: effect in parental HEK293 cells | fluorescence ratio F(max-min)/F0 at 10 µM | shares compounds with MrgX1 antagonist | Fluo-4 calcium fluorescence (FDSS); active compounds read high | actives 8.7% (n = 4,000);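 active = calcium fluorescence ratio at least three times the spread of buffer wells, meaning a non-specific response in parental cells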
* = called active by the depositor; i = inactive; · = not tested or not shown.

SMILES | MrgX1 antagonist | Lipid droplet | MrgX1 ag | MrgX1 PAM | RGS4 pot | RGS4 inh | MrgX1 ant reconf | HEK293 Ca flux | HEK293 Ca counter | HEK293 Ca cntr2
COC(=O)c1ccc(C2C(C(=O)c3cc4ccccc4o3)=C(O)C(=O)N2c2cc(C)on2)cc1 (stereo not drawn) | -5.2* | 4 | i | i | i | i | 82%* | i | i | i
COc1ccc(CC(=O)NCc2cccs2)cc1 | -6.6* | -21 | i | i | i | i | i | i | i | i
Cc1cc(-c2nnc3n2CCCCC3)c(C)n1-c1ccccc1 | -4.7* | · | i | i | i | i | i | i | i | i
CCOC(=O)c1sc2cc([N+](=O)[O-])cc(SCC(C)C)c2c1N | -10* | 49 | i | i | i | i | i | 0.6* | i | i
CC1(C)CC(=O)C=C(C(=O)N2CCCC(C(=O)c3cccc(C(F)(F)F)c3)C2)O1 (stereo not drawn) | i | -27 | i | i | i | i | · | · | · | ·
CNC(=O)c1c(NC(=O)c2ccc(S(=O)(=O)N3CCCc4ccccc43)cc2)sc2c1CCN(C)C2 | -5.5* | -8 | i | i | i | i | i | 0.66* | i | 49*
COC(=O)C1CSC(C(=O)OC)N1C(=O)CN1CCN(c2ccccc2)CC1 (stereo not drawn) | -8.1* | -1 | i | i | i | i | 77%* | i | i | i
O=C(c1ccc2c(c1)OCO2)N1CCN(c2ccc(Cl)cc2)CC1 | i | · | i | i | i | i | · | · | · | ·
COc1cc2cc3c(N)c(C(=O)Nc4sc(C)c(C)c4C#N)sc3nc2cc1OC | -6.2* | · | i | i | i | i | 74%* | i | i | i
CC(NC(=O)CCC(=O)c1ccccc1)c1ccc(F)cc1 (stereo not drawn) | i | · | i | i | i | i | · | · | · | ·
Cc1cccn2cc(-c3c[nH]c4ccccc34)nc12 | i | 4 | i | i | i | i | · | · | · | ·
CCn1c(=S)sc2c(=O)n(CC(=O)Nc3ccccc3C(F)(F)F)c(C)nc21 | i | -1 | i | i | i | i | · | · | · | ·
CNS(=O)(=O)c1cccc(C(=O)OCC(=O)c2cc(C)n(-c3ccc4c(c3)OCO4)c2C)c1 | i | -9 | i | i | i | i | · | · | · | ·
Cc1ccc(C)c(Cn2nnc3c(=O)[nH]c(C4CCCN(C(=O)c5cccs5)C4)nc32)c1 (stereo not drawn) | i | -12 | i | i | i | i | · | · | · | ·
COc1ccc(-c2c(C#N)c(N)nc3c2c(=O)n(C)c(=O)n3C)cc1Cl | -8.3* | · | i | i | i | i | i | i | i | i
COc1ccc(NC(=O)CC2C(=O)N(c3cccc(OC)c3)C(=O)N2CCC(C)C)cc1 (stereo not drawn) | i | -2 | i | i | i | i | · | · | · | ·
COc1ccc(Cl)cc1NC(=O)c1c(-c2ccccc2)noc1C | i | -10 | i | i | i | i | · | · | · | ·
CC(=O)c1sc2nsc(SCCN3CCCCC3)c2c1N | -5.2* | -51 | i | i | i | i | i | i | i | 52*
CC(C)(C)NS(=O)(=O)c1ccc(CCC(=O)Nc2ccc3c(c2)OCCO3)cc1 | -4.7* | 14 | i | i | i | i | i | i | i | i
O=S(=O)(NCCN1CCCC1)c1ccc(Cl)cc1 | -4.8* | -1 | i | i | i | i | i | i | i | i
Cc1cccc(C)c1OC(=O)CN(c1ccc(Cl)cc1)S(C)(=O)=O | -7.1* | -2 | i | i | i | i | i | i | i | i
Cc1ccc(-c2nnc(CSc3nnc(C)s3)o2)cc1 | -5.9* | · | i | i | i | i | i | i | i | i
NC(=O)C1(C(N)=O)OC1c1ccccc1 (stereo not drawn) | i | 14 | i | i | i | i | · | · | · | ·
Cc1ccccc1OCC(=O)NS(=O)(=O)c1ccc(Cl)cc1 | -9.2* | 10 | i | i | i | i | 83%* | i | i | i
Cc1ccc(N=Nc2c(N)[nH]n3c(=O)c4c(nc23)CCCC4)cc1 | · | · | · | · | i | i | · | · | · | ·
SMILES | MrgX1 antagonist | Lipid droplet | MrgX1 ag | MrgX1 PAM | RGS4 pot | RGS4 inh | MrgX1 ant reconf | HEK293 Ca flux | HEK293 Ca counter | HEK293 Ca cntr2
Cn1c(=O)c2nc(NCc3ccccc3)cnc2n(C)c1=O | i | · | i | i | i | i | · | · | · | ·
Cc1ccc(-c2noc(CNC(=O)COc3ccccc3C)n2)cc1 | i | -2 | i | i | i | i | · | · | · | ·
CC(C)OC(=O)CSc1nc(-c2ccc(F)cc2)nc2ccc(F)cc12 | -10* | · | i | i | i | i | i | i | i | i
CCN1C(=O)CS/C1=N\S(=O)(=O)c1ccccc1 | i | -25 | i | i | i | i | · | · | · | ·
CC(=O)Nc1ccc(NS(=O)(=O)C(F)(F)F)cc1 | -8.7* | -3 | i | i | i | i | i | i | i | i
COc1ccccc1C(=O)Nc1ccnn1C1CCN(C(=O)c2ccoc2)CC1 | -6* | -6 | i | i | i | i | i | i | i | i
COc1ccccc1NS(=O)(=O)c1cc(NC(=O)Nc2cccc(C)c2)ccc1N1CCCCC1 | i | -11 | i | i | i | i | · | · | · | ·
Cc1cc2c3nonc3ccc2n1-c1ccccc1 | -5.2* | · | i | i | i | i | 84%* | i | i | i
Cc1noc(C)c1C(=O)Nc1nc2ccc(S(C)(=O)=O)cc2s1 | -7.5* | 2 | i | i | i | i | i | i | i | i
Cc1ccc(-n2nnnc2-c2cccc(C)c2)cc1 | i | 0 | i | i | i | i | · | · | · | ·
CSCCC(=O)N1CCC(n2nccc2NC(=O)CCCc2ccccc2)CC1 | i | -3 | i | i | i | i | · | · | · | ·
